Data reported in ChEMBL document CHEMBL3745614, “Potent and selective N-(4-sulfamoylphenyl)thiourea-based GPR55 agonists” (Eur J Med Chem, 2016).
Active and inactive are the calls of the source. The calls are words filed in the database; no cut-off is given here.

Legend:
[1] = molecular target: T1, Sodium- and chloride-dependent glycine transporter 1 (Homo sapiens, UniProt P48067); assay: Inhibition of GlyT1 (unknown origin) expressed in HEK293 cells by scintillation proximity assay; type: cell-based
T1 sequence (P48067 whole entry): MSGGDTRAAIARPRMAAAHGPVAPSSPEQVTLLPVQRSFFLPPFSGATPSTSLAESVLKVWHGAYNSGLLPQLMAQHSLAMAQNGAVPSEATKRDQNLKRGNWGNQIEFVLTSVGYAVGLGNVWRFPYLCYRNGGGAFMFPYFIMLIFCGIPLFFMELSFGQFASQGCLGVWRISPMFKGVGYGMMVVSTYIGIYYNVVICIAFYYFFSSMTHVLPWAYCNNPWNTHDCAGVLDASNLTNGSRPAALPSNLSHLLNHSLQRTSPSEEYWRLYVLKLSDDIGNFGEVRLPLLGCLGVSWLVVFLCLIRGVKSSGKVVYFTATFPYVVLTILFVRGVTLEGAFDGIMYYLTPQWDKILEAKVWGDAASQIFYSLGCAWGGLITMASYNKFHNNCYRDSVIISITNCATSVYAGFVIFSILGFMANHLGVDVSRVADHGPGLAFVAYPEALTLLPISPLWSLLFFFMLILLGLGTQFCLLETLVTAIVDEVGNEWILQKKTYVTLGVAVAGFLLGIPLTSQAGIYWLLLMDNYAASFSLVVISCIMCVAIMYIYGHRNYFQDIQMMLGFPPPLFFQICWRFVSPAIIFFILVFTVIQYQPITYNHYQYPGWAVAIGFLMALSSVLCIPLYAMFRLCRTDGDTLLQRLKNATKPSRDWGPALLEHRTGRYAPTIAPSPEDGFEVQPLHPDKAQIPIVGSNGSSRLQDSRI

[2] = molecular target: T2, G-protein coupled receptor 55 (Homo sapiens, UniProt Q9Y2T6); assay: Agonist activity at human GPR55 expressed in Saccharomyces cerevisiae by beta-galactosidase reporter assay
[3] = molecular target: T3, Fatty-acid amide hydrolase 1 (Homo sapiens) (UniProt O00519); assay: Inhibition of human FAAH expressed in African green monkey COS-7 cell membranes using [3H]-AEA as substrate assessed as residual activity at 10 uM preincubated for 10 mins followed by substrate addition measured after 10 mins by liquid scintillation counting analysis relative to control
T3 sequence (whole entry): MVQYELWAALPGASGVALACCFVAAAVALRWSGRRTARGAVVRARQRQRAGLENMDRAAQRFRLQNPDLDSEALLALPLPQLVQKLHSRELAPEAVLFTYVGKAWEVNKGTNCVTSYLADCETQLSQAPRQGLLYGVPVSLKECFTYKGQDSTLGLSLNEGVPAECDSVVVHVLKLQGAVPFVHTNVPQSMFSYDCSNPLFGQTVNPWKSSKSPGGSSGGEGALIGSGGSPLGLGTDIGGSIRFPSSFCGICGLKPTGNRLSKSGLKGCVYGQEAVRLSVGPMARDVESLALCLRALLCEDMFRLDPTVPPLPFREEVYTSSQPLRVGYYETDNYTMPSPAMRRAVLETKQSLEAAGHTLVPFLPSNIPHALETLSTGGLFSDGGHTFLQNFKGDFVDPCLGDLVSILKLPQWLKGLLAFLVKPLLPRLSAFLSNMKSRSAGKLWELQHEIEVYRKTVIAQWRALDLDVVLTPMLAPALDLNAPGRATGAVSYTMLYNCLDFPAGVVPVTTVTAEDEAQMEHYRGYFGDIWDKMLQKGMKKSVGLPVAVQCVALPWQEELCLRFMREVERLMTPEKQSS
In short: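 Membranes of COS-7 cells overexpressing hFAAH, 1 μg protein per incubation. Substrate 20 μM AEA including 10 nM [3H]AEA (60 Ci/mmol). Compounds tested at 10 μM.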

[4] = molecular target: T2, G-protein coupled receptor 55; assay: Agonist activity at human GPR55 expressed in CHOK1 cells at 10 uM by pathHunter beta-arrestin assay relative to control; type: cell-based; conditions: CHO-K1
In short: (§1)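 PathHunter eXpress GPR55 CHO-K1 β-arrestin kit run per the kit protocol, compounds screened at 10 μM. Luminescence read and expressed as percentage of the signal from bovine liver LPI at 1 μM. Mean with range of two experiments, each done in duplicate.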

[5] = molecular target: Cannabinoid receptor 1 (Homo sapiens) (UniProt P21554); assay: Agonist activity at CBR1 (unknown origin) assessed as [35S]GTPgammaS binding at 10 uM by […] assay relative to control; type: functional
[6] = molecular target: T2, G-protein coupled receptor 55; assay: Agonist activity at human GPR55 expressed in CHOK1 cells at 10 uM by pathHunter beta-arrestin assay relative to LPI; type: cell-based; conditions: CHO-K1; in short: as §1
[7] = molecular target: T4, Monoglyceride lipase (Homo sapiens) (UniProt Q99685); assay: Inhibition of human MGL expressed in […] cells using 2AG as substrate assessed as residual activity at 10 uM preincubated for 10 mins followed by substrate addition measured after 10 mins by HPLC analysis; type: cell-based
T4 sequence (whole entry): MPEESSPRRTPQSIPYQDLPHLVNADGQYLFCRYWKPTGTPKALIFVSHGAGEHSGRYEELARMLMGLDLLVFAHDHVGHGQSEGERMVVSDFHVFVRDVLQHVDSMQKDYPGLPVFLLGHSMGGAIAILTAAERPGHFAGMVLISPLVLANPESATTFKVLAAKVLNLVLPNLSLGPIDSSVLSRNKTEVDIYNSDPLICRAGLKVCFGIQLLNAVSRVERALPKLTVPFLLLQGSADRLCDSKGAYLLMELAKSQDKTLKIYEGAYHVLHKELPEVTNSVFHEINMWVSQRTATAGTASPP
In short: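 Lysates of HEK cells overexpressing hMGL, 2.5 μg protein per incubation, substrate at 50 μM. Compounds tested at 10 μM.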

[8] = molecular target: T5, Lysophosphatidylserine lipase ABHD12 (Homo sapiens) (UniProt Q8N2K0); assay: Inhibition of human ABHD12 expressed in […] cells using 2-AG as substrate assessed as glycerol liberation at 1 uM preincubated for 30 mins followed by 2-AG addition measured for 90 mins by fluorescent glycerol assay relative to control; type: cell-based; parameters: scale not given: the % may be the effect or the level left
T5 sequence (whole entry): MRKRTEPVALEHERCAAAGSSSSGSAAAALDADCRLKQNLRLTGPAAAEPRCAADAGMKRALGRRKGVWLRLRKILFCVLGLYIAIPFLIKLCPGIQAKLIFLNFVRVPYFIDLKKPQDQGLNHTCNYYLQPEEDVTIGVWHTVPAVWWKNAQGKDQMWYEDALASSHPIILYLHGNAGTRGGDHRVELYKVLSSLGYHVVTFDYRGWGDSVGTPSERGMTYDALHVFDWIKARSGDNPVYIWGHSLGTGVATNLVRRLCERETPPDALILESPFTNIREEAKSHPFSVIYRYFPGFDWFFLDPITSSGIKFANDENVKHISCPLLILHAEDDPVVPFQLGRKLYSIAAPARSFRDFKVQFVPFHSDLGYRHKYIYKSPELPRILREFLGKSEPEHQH
In short: (§2)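 Lysates of HEK293 cells transiently overexpressing hABHD6 or hABHD12, 0.3 μg protein/well. Pretreated 30 min with DMSO or compound, then 2-AG added (12.5 μM final). Glycerol release coupled enzymatically to H2O2-dependent resorufin formation; fluorescence (ex 530/em 590 nm) followed kinetically for 90 min.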

[9] = molecular target: T6, Monoacylglycerol lipase ABHD6 (Homo sapiens) (UniProt Q9BV23); assay: Inhibition of human ABHD6 expressed in […] cells using 2-AG as substrate assessed as glycerol liberation at 1 uM preincubated for 30 mins followed by 2-AG addition measured for 90 mins by fluorescent glycerol assay relative to control; type: cell-based; parameters: scale not given: the % may be the effect or the level left; in short: as §2
T6 sequence (whole entry): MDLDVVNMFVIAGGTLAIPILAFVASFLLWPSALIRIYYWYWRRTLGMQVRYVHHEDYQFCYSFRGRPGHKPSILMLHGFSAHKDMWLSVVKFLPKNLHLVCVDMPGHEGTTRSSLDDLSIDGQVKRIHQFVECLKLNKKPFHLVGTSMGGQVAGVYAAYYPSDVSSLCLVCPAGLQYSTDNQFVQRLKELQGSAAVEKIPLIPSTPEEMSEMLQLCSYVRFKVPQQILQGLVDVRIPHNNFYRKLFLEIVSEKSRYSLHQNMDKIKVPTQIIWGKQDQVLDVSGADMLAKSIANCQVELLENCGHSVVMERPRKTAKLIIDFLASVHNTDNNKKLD

[10] = molecular target: Cannabinoid receptor 2 (Homo sapiens) (UniProt P34972); assay: Antagonist activity at human CBR2 assessed as [35S]GTPgammaS binding at 10 uM by […] assay relative to control; type: functional; parameters: scale not given: the % may be the effect or the level left
[11] = molecular target: Cannabinoid receptor 1 (Homo sapiens) (UniProt P21554); assay: Antagonist activity at human CBR1 assessed as [35S]GTPgammaS binding at 10 uM by radiometric assay relative to control; parameters: scale not given: the % may be the effect or the level left
[12] = molecular target: Cannabinoid receptor 2 (Homo sapiens) (UniProt P34972); assay: Agonist activity at CBR2 (unknown origin) assessed as [35S]GTPgammaS binding at 10 uM by […] assay relative to control; type: functional
[13] = molecular target: T2, G-protein coupled receptor 55; assay: Agonist activity at human GPR55 expressed in HEK293 cells assessed as calcium signalling at 10 uM by fura 2-based digital epifluorescence microscopy; type: functional, cell-based

T2 sequence (Q9Y2T6 whole entry): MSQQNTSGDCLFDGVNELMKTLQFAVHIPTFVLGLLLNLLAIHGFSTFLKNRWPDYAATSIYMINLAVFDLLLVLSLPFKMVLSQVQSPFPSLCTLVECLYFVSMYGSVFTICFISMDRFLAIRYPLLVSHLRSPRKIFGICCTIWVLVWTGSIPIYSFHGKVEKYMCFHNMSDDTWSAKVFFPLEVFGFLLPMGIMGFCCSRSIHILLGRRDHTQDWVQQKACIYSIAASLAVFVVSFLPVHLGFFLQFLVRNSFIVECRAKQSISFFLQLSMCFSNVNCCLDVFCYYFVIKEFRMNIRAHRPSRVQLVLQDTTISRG
Sequence of Cannabinoid receptor 2 (Homo sapiens) (P34972 whole entry): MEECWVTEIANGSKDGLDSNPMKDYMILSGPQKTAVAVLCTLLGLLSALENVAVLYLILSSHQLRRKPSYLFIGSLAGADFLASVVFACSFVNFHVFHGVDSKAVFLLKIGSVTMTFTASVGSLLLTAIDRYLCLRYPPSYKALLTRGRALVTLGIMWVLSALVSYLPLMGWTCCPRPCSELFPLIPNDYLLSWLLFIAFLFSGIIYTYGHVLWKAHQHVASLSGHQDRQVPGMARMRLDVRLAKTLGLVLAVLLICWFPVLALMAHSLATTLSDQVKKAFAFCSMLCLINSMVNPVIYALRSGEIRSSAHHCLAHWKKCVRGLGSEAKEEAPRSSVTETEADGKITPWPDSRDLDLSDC
Sequence of Cannabinoid receptor 1 (Homo sapiens) (P21554 whole entry): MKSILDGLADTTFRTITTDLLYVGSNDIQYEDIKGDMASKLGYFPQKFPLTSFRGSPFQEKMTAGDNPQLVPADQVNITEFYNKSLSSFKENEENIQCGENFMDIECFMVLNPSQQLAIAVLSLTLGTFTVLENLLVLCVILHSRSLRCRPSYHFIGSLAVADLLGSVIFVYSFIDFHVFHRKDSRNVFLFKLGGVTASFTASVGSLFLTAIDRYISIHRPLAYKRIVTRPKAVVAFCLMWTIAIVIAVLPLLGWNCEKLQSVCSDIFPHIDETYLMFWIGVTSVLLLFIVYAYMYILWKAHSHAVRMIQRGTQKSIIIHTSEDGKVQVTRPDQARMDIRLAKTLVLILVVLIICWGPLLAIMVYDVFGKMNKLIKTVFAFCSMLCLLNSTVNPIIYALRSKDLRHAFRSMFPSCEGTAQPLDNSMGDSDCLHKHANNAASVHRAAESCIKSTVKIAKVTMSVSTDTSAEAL

SMILES | IC50 [1] [nM] | EC50 [2] [nM] | Activity [3] [%] | Activity [4] [%] | Activity [5] [%] | Activity [6] [%] | Activity [7] [%] | Activity [8] [%] | Activity [9] [%] | Activity [10] [%] | Activity [11] [%] | Activity [12] [%] | Activity [13]
CS(=O)(=O)c1ccc(-c2ccc(F)cc2)c(C(=O)N2CCN(c3ccc(N)cc3F)CC2)c1 | 10000 | 158 |  |  |  |  |  |  |  |  |  |  | 
COC(C)c1ccc(N2CCN(C(=O)c3cc(S(C)(=O)=O)ccc3-c3ccc(F)cc3)CC2)c(F)c1 (stereo unspecified) | 20 | 316 |  |  |  |  |  |  |  |  |  |  | 
O=C(NC(=S)Nc1ccc(S(=O)(=O)NCCc2c[nH]c3ccccc23)cc1)c1ccc(-c2ccccc2)cc1 |  |  | 85 | 132 | 103 | 90 | 102 | 101 | 99 | 106 | 94 | 96 | inactive
O=C(NC(=S)Nc1ccc(S(=O)(=O)NCc2ccc(I)cc2)cc1)c1ccc(-c2ccccc2)cc1 |  |  | 93 | 157 | 100 | 107 | 98 | 100 | 103 | 95 | 98 | 95 | inactive
